From article PMC4780725 (Drug Design, Development and Therapy, 2016)

What was measured:
SGC-7901 cells = assay: MTT cell viability assay, SGC-7901; assay type: cell-based, human; settings: read-out: IC50 values of compounds on cells, SGC-7901, 72 hours, SGC-7901 gastric cancer cells
Summary of the method: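 SGC-7901 cells were seeded at ~5,000/well and exposed 72 h to test compound at 0.096, 0.48, 2.4, 12 and 60 µM. MTT was added for 4 h, formazan dissolved in DMSO and absorbance read at 490 nm. Inhibition ratio = (1 − A treated/A DMSO control) × 100%. IC50, the concentration giving 50% inhibition of proliferation, was calculated by curve fitting.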

GES-1 cells = assay: MTT cell viability assay, GES-1 normal gastric mucosa epithelial cells; assay type: cell-based; settings: Homo sapiens, GES1, 72 h, read-out: IC50 values of compounds on cells, GES-1
Summary of the method: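 GES-1 cells were grown in RPMI-1640 with 10% FBS at 37°C and 5% CO2, seeded at ~5,000 cells/well, then exposed for 72 h to 0.096, 0.48, 2.4, 12 and 60 µM compound. MTT was added for 4 h, formazan dissolved in DMSO, and absorbance read at 490 nm. Inhibition was calculated against the DMSO control, and IC50 is the concentration giving 50% inhibition. At least three independent experiments were run.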

[1] = tested on: p65 nuclear translocation in BGC-823 cells; assay: p65 nuclear translocation, immunofluorescence, BGC-823; assay type: cell-based, human; settings: BGC-823, 20 µM, 60 minutes before TNF-α
Summary of the method: (§1)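 Cells were pretreated 60 min with DMSO, test compound (20 µM) or a reference NF-κB inhibitor (20 µM), then stimulated with TNF-α 1 ng/mL for 60 min. After an ice-cold PBS wash, cells were fixed 10 min at room temperature and blocked 1 h. They were incubated overnight at 4°C with rabbit anti-p65, then anti-rabbit Cy3 for 1 h in the dark, and DAPI for 5 min. Fluorescence microscopy at 20×10; p65 red and nuclei blue in merged images.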

[2] = tested on: p65 nuclear translocation in SGC-7901 cells; assay: p65 nuclear translocation, Western blot of nuclear extracts, SGC-7901; assay type: cell-based, human; settings: SGC-7901, pretreatment 60 minutes, TNF-α 1 ng/mL 60 minutes
Summary of the method: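 SGC-7901 cells were pretreated for 60 min with test compound (10 or 20 µM), a reference NF-κB inhibitor or DMSO, then stimulated with TNF-α at 1 ng/mL for 60 min. Cells were trypsinized and washed thrice in ice-cold PBS. Cytoplasmic extract came from Buffer A (10 min on ice) plus Buffer B (1 min) and a 16,000× g spin for 5 min; nuclear extract from the pellet in Buffer C for 40 min on ice. Nuclear p65 was normalized to Lamin B and cytoplasmic p65 to GAPDH.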

[3] = tested on: SGC-7901 and BGC-823 cells; assay: Matrigel invasion assay; assay type: cell-based, human; settings: 24 hours; Da0324 5 or 10 µM, curcumin 10 µM
Summary of the method: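 Transwell inserts were coated with Matrigel and air-dried for 2 h at room temperature. Cells at 1×10^6 cells/mL in serum-free RPMI-1640 with compound or DMSO were placed in the upper chamber, with RPMI-1640 plus 10% FBS below, for 24 h at 37°C. Cells on the lower surface were fixed, crystal violet-stained and counted by light microscopy as the mean of three fields, from three separate treatments.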

[4] = Stability in phosphate buffer by UV-visible absorption spectra; assay type: physicochemical; settings: phosphate buffer pH 7.4, 250 to 600 nm, every 5 minutes for more than 25 minutes
Summary of the method: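 Test compound was dissolved and diluted in DMSO, then mixed into phosphate buffer at pH 7.4. Optical density from 250 to 600 nm was recorded every 5 min for more than 25 min.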

[5] = tested on: SGC-7901 or BGC-823 cells; assay: Clonogenic assay; assay type: cell-based, human; settings: 5 µM, 24 hours treatment, then 7 days in fresh medium
Summary of the method: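 SGC-7901 or BGC-823 cells were exposed to test compound (2.5 or 5 µM) or DMSO for 24 h. The medium was then replaced with fresh medium and colonies grew for 7 days before crystal violet staining and photography.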

[6] = tested on: SGC-7901 or BGC-823 cells; assay: Cell cycle analysis by flow cytometry; assay type: cell-based, human; settings: 24 hours
Summary of the method: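 Cells in RPMI-1640 with 10% FBS were exposed for 24 h to test compound (5 or 10 µM, or 20 µM for the reference) or DMSO. All cells were collected by trypsinization, PBS-washed, fixed in 75% ethanol for 1 h at −20°C, washed, and stained with PI for 15 min at 4°C in the dark. G0/G1, S and G2/M fractions were measured by FACS, from three separate treatments.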

[7] = tested on: p65 nuclear translocation in SGC-7901 cells; assay: p65 nuclear translocation, immunofluorescence, SGC-7901; assay type: cell-based, human; settings: SGC-7901, 20 µM, 1 hour before TNF-α
Summary of the method: as §1

[8] = tested on: NF-κB activation induced by TNF-α in SGC-7901 cells; assay: Western blot of TNF-α-induced NF-κB activation; assay type: cell-based, human; settings: SGC-7901, 10 µM, 60 minutes pretreatment, TNF-α 1 ng/mL 15 minutes
Summary of the method: (§2)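 SGC-7901 or BGC-823 cells were pretreated 60 min with DMSO, test compound (5, 10 or 20 µM) or a reference NF-κB inhibitor (20 µM), then stimulated with TNF-α 1 ng/mL for 15 min. Whole-cell lysates were cleared at 12,000× g, 4°C, 10 min, and equal protein run on SDS-PAGE. Blots were probed overnight for p-IKK, IκB-α and p-IκB-α, then with HRP secondaries 1 h at 37°C. Densitometry normalised to IKK and GAPDH, respectively.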

[9] = tested on: SGC-7901 or BGC-823 cells; assay: Apoptosis by Annexin-V/PI flow cytometry; assay type: cell-based, human; settings: 10 or 20 µM, 24 hours
Summary of the method: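 SGC-7901 or BGC-823 cells in RPMI-1640 with 10% FBS at 37°C, 5% CO2, were treated 24 h with test compound (10 or 20 µM), a reference compound (20 µM) or DMSO. Cells were collected, washed twice in PBS, then stained with Annexin-V for 10 min in the dark and with PI for 5 min, and analysed by FACS. Annexin+/PI− cells were scored early apoptotic and Annexin+/PI+ late apoptotic/dead; three separate treatments.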

[10] = tested on: caspase 3, bcl-2, bax in SGC-7901 cells; assay: Western blot of apoptosis-related proteins, SGC-7901; assay type: cell-based, human; settings: SGC-7901, 10 µM, 24 hours
Summary of the method: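 SGC-7901 cells were exposed 24 h to DMSO, test compound (5, 10 or 20 µM) or a reference compound (20 µM). Lysates were cleared at 12,000× g, 4°C, and equal protein separated by SDS-PAGE. Blots were probed overnight for caspase 3, cleaved caspase 3, bax and bcl-2, with GAPDH as loading control. Bands were quantified by densitometry.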

[11] = tested on: NF-κB activation induced by TNF-α in BGC-823 cells; assay: Western blot of TNF-α-induced NF-κB activation; assay type: cell-based, human; settings: BGC-823, 10 µM, 60 minutes pretreatment, TNF-α 1 ng/mL 15 minutes
Summary of the method: as §2

IC50 (SGC-7901 cells) [µM] | Absorption intensity of the spectrum in phosphate buffer (degradation) [4] | Compound | IC50 (GES-1 cells) [µM] | p65 nuclear translocation induced by TNF-α [1] | Nuclear p65 after TNF-α stimulation [2] | Invasion through Matrigel [3] | Colony formation [5] | Cells arrested in the G2/M phase ([6]; 20 µM) | p65 red fluorescence in cell nuclei after TNF-α [7] | Phosphorylation of IKK and IκB-α stimulated by TNF-α [8] | Number of early- and late-period apoptotic cells [9] | Caspase 3 level and cleavage [10] | Cells arrested in the G2/M phase ([6]; 10 µM) [%] | Expression of p-IKK and p-IκB-α stimulated by TNF-α [11]
7.8 ± 1.8 |  | Cc1ccc2nc(NCCN)c3ncc(C)n3c2c1 [BMS345541, reference compound] | 9.8 ± 2.5 | could inhibit the p65 nuclear translocation | did not significantly increase |  |  |  |  |  |  |  |  | 
 | significantly decreased | COc1cc(/C=C/C(=O)CC(=O)/C=C/c2ccc(O)c(OC)c2)ccc1O [CUR, curcumin, reference compound] | 29.1 ± 3.8 |  |  | could similarly inhibit cell invasion | no significant effects | ~ 10% |  |  |  |  |  | 
 |  | COc1cccc(/C=C/C(=O)/C=C/c2cccc(OC)c2OC)c1OC [Compound B19, (1E,4E)-1,5-bis(2,3-dimethoxyphenyl)penta-1,4-dien-3-one] | 3.7 ± 1.9 |  |  |  |  |  |  |  |  |  |  | 
 | less degraded than curcumin | COc1ccc(OC)c(/C=C2\CC/C(=C\c3ccc(O)c(OC)c3)C2=O)c1 [Da0324, (2E,5E)-2-(2,5-dimethoxybenzylidene)-5-(4-hydroxy-3-methoxybenzylidene)cyclopentanone] | 27.3 ± 8.2 | could inhibit the p65 nuclear translocation | did not significantly increase | obviously inhibited the invasion | No colonies were visible |  | the red fluorescence did not increase in the cell nuclei | significantly inhibit the phosphorylation of IKK and IκB-α | significantly higher than those of the curcumin-treated cells | significantly reduced caspase 3 and induced its cleavage | ~30 | similarly inhibit the expression of p-IKK and p-IκB-α
